Source: ChEMBL document CHEMBL3352181, “Novel phenyl and pyridyl substituted derivatives of isoindolines: Synthesis, antitumor activity and DNA binding features” (Eur J Med Chem, 2014)
Activity calls are given as the source filed them. The rule behind the calls is not given here.

Tests used:
[1] = tested on: SW-620; experiment: Induction of cell cycle arrest on human SW620 cells assessed as accumulation at subG1 phase at 20 uM after 48 hrs by propidium iodide staining based flow cytometry (reference value: 12.1 +/- 0.3%); assay type: functional; settings: in the assay text read “after 24 hrs” for “after 48 hrs”
How it was run: (§1)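 HepG2 or SW620 cells were seeded at 25000 per well. After 24 h they were treated, then harvested 24 or 48 h later. Attached cells were trypsinized, pooled with floating cells, PBS-washed and fixed in 70% ethanol. Cells were stained with PI 1 µg/mL plus RNase A 0.2 µg/mL, and 10 000 events were acquired by flow cytometry. Phase percentages come from DNA histograms, in duplicate, with ANOVA at p < 0.05.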

[2] = tested on: SW-620; experiment: Induction of cell cycle arrest on human SW620 cells assessed as accumulation at subG1 phase at 50 uM after 48 hrs by propidium iodide staining based flow cytometry (reference value: 12.1 +/- 0.3%); assay type: functional; settings: in the assay text read “after 24 hrs” for “after 48 hrs”; how it was run: as §1
[3] = tested on: SW-620; experiment: Induction of cell cycle arrest on human SW620 cells assessed as accumulation at G1 phase at 20 uM after 48 hrs by propidium iodide staining based flow cytometry (reference value: 38.1 +/- 1.1%); assay type: functional; settings: in the assay text read “after 24 hrs” for “after 48 hrs”; how it was run: as §1
[4] = tested on: SW-620; experiment: Induction of cell cycle arrest on human SW620 cells assessed as accumulation at G1 phase at 50 uM after 48 hrs by propidium iodide staining based flow cytometry (reference value: 38.1 +/- 1.1%); assay type: functional; settings: in the assay text read “after 24 hrs” for “after 48 hrs”; how it was run: as §1
[5] = tested on: SW-620; experiment: Induction of cell cycle arrest on human SW620 cells assessed as accumulation at S phase at 20 uM after 48 hrs by propidium iodide staining based flow cytometry (reference value: 39.4 +/- 0.2%); assay type: functional; settings: in the assay text read “after 24 hrs” for “after 48 hrs”; how it was run: as §1
[6] = tested on: SW-620; experiment: Induction of cell cycle arrest on human SW620 cells assessed as accumulation at S phase at 50 uM after 48 hrs by propidium iodide staining based flow cytometry (reference value: 39.4 +/- 0.2%); assay type: functional; settings: in the assay text read “after 24 hrs” for “after 48 hrs”; how it was run: as §1
[7] = tested on: SW-620; experiment: Induction of cell cycle arrest on human SW620 cells assessed as accumulation at G2/M phase at 20 uM after 48 hrs by propidium iodide staining based flow cytometry (reference value: 22.5 +/- 0.9%); assay type: functional; settings: in the assay text read “after 24 hrs” for “after 48 hrs”; how it was run: as §1
[8] = tested on: SW-620; experiment: Induction of cell cycle arrest on human SW620 cells assessed as accumulation at G2/M phase at 50 uM after 48 hrs by propidium iodide staining based flow cytometry (reference value: 22.5 +/- 0.9%); assay type: functional; settings: in the assay text read “after 24 hrs” for “after 48 hrs”; how it was run: as §1
[9] = tested on: SW-620; experiment: Induction of apoptosis in human SW620 cells assessed as enlarged cells level at 50 uM after 24 hrs by Annexin V-Fluos staining based fluorescent microscopy; assay type: functional, cell-based
How it was run: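 Cells seeded on chamber slides at 4000 per well and treated 24 h (HepG2 at 25 or 50 µM; SW620 at 50 µM). Incubated 15 min with Annexin V-Fluos reagent plus propidium iodide, washed in PBS, and examined by fluorescence microscopy for morphology and labelling.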

[10] = tested on: Calf thymus DNA; experiment: Binding affinity to calf thymus DNA assessed as change in melting temperature at drug/ base pair ratio of 0.25 by spectrophotometry; assay type: nucleic-acid assay; settings: Bos taurus
How it was run: (§2)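 CT-DNA absorbance followed at 260 nm from 20 to 100 °C, rising 1 °C per min, in BPE buffer, with or without compound at drug/base-pair ratio 0.25 or 0.5. Tm taken as midpoint of the hyperchromic transition from first-derivative plots. ΔTm is Tm with compound minus Tm of DNA alone.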

[11] = tested on: Calf thymus DNA; experiment: Binding affinity to calf thymus DNA assessed as change in melting temperature at drug/ base pair ratio of 0.5 by spectrophotometry; assay type: nucleic-acid assay; settings: Bos taurus; how it was run: as §2
[12] = tested on: Calf thymus DNA; experiment: Binding affinity to calf thymus DNA at 50 uM circular dichroism spectroscopy; assay type: nucleic-acid assay; settings: Bos taurus
How it was run: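 CD spectra recorded from 480 to 230 nm, 10 mm path, 20 °C, in BPE buffer. CT-DNA (50 µM) incubated with compound rising from 1 to 60 µM or to 80 µM. Compound without DNA served as the control for intrinsic CD.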

[13] = molecular target: T1, DNA topoisomerase 1 (Homo sapiens) (UniProt P11387); experiment: Inhibition of human topoisomerase 1 assessed as topoisomerase poison activity by measuring generation of open circular DNA using supercoiled pUC19 DNA at 5 to 50 uM by agarose gel electrophoresis
T1 sequence (whole entry): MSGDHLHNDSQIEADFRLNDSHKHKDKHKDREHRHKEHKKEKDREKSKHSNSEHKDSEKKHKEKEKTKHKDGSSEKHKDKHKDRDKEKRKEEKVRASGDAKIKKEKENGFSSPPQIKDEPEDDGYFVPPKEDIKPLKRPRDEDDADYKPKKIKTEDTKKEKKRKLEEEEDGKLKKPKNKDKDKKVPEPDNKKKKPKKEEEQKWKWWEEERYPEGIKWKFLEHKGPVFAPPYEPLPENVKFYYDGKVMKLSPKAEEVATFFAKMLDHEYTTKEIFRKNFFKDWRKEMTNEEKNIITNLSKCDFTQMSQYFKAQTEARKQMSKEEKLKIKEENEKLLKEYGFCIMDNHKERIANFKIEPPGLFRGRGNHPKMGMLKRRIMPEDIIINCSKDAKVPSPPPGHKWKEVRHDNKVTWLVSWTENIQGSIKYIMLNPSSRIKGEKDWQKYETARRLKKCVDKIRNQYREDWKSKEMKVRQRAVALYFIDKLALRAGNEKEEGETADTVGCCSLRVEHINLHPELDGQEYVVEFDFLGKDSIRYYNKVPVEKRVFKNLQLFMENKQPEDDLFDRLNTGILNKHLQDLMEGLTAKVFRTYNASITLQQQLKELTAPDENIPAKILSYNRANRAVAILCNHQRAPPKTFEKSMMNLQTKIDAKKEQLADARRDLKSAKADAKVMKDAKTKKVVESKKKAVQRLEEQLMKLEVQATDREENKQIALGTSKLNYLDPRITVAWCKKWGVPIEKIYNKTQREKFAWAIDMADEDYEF
How it was run: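 Supercoiled pUC19 plasmid was incubated with human topoisomerase I and graded compound concentrations. Reactions were stopped with SDS and proteinase K. DNA forms were resolved on 1% agarose in TBE (2 h, 120 V), post-stained with ethidium bromide and photographed under UV. Poisoning was read as appearance of nicked DNA, with camptothecin as the positive control.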

[14] = tested on: Nucleic Acid; experiment: Induction of DNA intercalation in supercoiled pUC19 DNA in presence of human topoisomerase 1 assessed as effect on topoisomerase 1-mediated DNA relaxation at 5 to 50 uM by agarose gel electrophoresis; assay type: nucleic-acid assay; settings: Escherichia coli
How it was run: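 Supercoiled pUC19 incubated with human topoisomerase I and graded compound concentrations. Stopped with SDS/proteinase K. DNA forms resolved on 1% agarose in TBE, 2 h at 120 V, stained post-run with ethidium bromide and viewed under UV. Camptothecin was the topo I poison control.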

[15] = tested on: MCF7; experiment: Antiproliferative activity against human MCF7 cells assessed as inhibition of cell proliferation after 72 hrs by MTT assay; assay type: functional, cell-based
How it was run: (§3)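 Cells grown as monolayers in DMEM with 10% FBS, 2 mM L-glutamine, penicillin/streptomycin, 37 °C, 5% CO2. Seeded at 5000/well on day 0. Compounds added after 24 h as five serial dilutions (0,01 to 100 µM), DMSO ≤0.1%, then 72 h. MTT read-out converted to percentage growth. IC50 by linear regression; quadruplicates in three experiments.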

[16] = (§4) Antiproliferative activity against human SW620 cells assessed as inhibition of cell proliferation after 72 hrs by MTT assay; assay type: functional, cell-based, SW-620; settings: Homo sapiens, SW-620, 72 h; how it was run: as §3
[17] = tested on: SW-620; experiment: as §4; assay type: functional, cell-based; how it was run: as §3
[18] = tested on: HepG2; experiment: Antiproliferative activity against human HepG2 cells assessed as inhibition of cell proliferation after 72 hrs by MTT assay; assay type: functional, cell-based; how it was run: as §3
[19] = tested on: BJ; experiment: Antiproliferative activity against human BJ cells assessed as inhibition of cell proliferation after 72 hrs by MTT assay; assay type: cell-based; settings: 72 h; how it was run: as §3
[20] = tested on: HeLa; experiment: Antiproliferative activity against human HeLa cells assessed as inhibition of cell proliferation after 72 hrs by MTT assay; assay type: functional, cell-based; how it was run: as §3

ΔTm [10]: 12.2 °C | ΔTm [11]: 17.3 °C | Activity [12]: Active | Activity [14]: Active | IC50 ([15]; Homo sapiens, MCF7, 72 h): 3.76 µM | IC50 ([18]; HepG2, 72 h): 20.5 µM | IC50 ([20]; Homo sapiens, HeLa, 72 h): 6.25 µM
Structure (SMILES): Cl.c1ccc2c(c1)CN(c1ccc(C3=NCCN3)nc1)/C2=N/c1ccc(C2=NCCN2)nc1
Activity [1]: 7.5% | Activity [2]: 7.8% | Activity [3]: 19.6% | Activity [4]: 22.1% | Activity [5]: 40.4% | Activity [6]: 36.2% | Activity [7]: 40% | Activity [8]: 41.7% | Activity [9]: Active | inhibition [13]: inactive | inhibition [15]: Dose-dependent effect | IC50 [16]: 5.26 µM | inhibition [17]: Dose-dependent effect | inhibition [18]: Dose-dependent effect | IC50 ([19]; Homo sapiens, BJ): 4.26 µM | inhibition (INH) ([19]; human, bj): Dose-dependent effect | inhibition [20]: Dose-dependent effect
